Laboratory results as given in PMC5652303 (European journal of medicinal chemistry, 2017).
“And” between values parts separate entries of the source, which are not always exact repeats. Identical values can stand only once.

Key:
[1] = Monomer reaction with H2O2 by NMR analysis; assay type: physicochemical; settings: for Disappearance of starting materials: Time of completion / Disappearance of starting materials: kobs / QM formation: Time of completion / QM formation: kobs: DMSO/deuterated phosphate buffer pH 8 (3:2), with H2O2; for Time to completion of reaction with H2O2 (oxidative deboronation): phosphate buffer pH 8 in D2O/DMSO 2:3, SI Figures S14, 15, 17, 18
[2] = Chemical stability of the compounds; assay type: physicochemical; settings: for Hydrolysis of the acetate group: NMR, phosphate buffer pH 8 in D2O/DMSO 2:3, before addition of H2O2
[3] = system: ovarian cancer SKOV3 cell; experiment: Cytotoxicity in SKOV3 cells; assay type: cell-based; settings: for Cytotoxicity (initial test): SKOV3 cells; for IC50: Homo sapiens, SK-OV-3
Summary of the method: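 Cells grown in RPMI 1640 with 5% FBS and 2 mM L-glutamine, seeded at 5,000–10,000 cells/well in 384-well plates, and left 2–3 h at 37 °C, 5% CO2. Compounds were made as 20 mM DMSO stocks and serially diluted 2-fold ten times, then added at 1:100. After 48 h, viability was read by CellTiter-Glo luminescence after 10 min at room temperature. IC50 came from four-parameter nonlinear regression.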

breast cancer MDA-MB-468 = experiment: Cytotoxicity towards tumor cells; assay type: cell-based; settings: Homo sapiens, MDA-MB-468, 48 h
49-mer DNA duplex 25 = experiment: H2O2-induced DNA interstrand cross-link; assay type: biochemical; settings: for DNA ICL cross-linking yield without H2O2: no H2O2, duplex 25, pH 8 phosphate buffer; for Kinetics of ICL formation: Time of completion: phosphate buffer pH 8; for ICL formation rate constant relative to 1a: rate constants of Table 1
Summary of the method: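 The 32P-labelled strand (0.5 µM) was annealed to 1.5 equiv of complement at 65 °C for 3 min in 10 mM potassium phosphate pH 7 with 100 mM NaCl, then cooled slowly overnight. Duplex, NaCl, potassium phosphate (pH 6–8), H2O2 and compound (100 µM–2 mM, in CH3CN) were incubated 24 h; some runs went 48 h. Reactions were quenched with 90% formamide loading buffer and run on 20% denaturing PAGE with phosphorimaging. Yields were corrected for the no-H2O2 control.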

[4] = system: H2AX phosphorylation at Ser139; experiment: DNA damage response: H2AX phosphorylation in CLL lymphocytes, flow cytometry; assay type: cell-based, human; settings: 10 µM, 24 hours
Summary of the method: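 Lymphocytes were isolated from CLL patients' peripheral blood on a Ficoll-hypaque gradient and held in RPMI with 10% autologous plasma. After compound exposure, cells were washed in PBS, fixed in ice-cold 70% ethanol and stored at −20 °C. They were then permeabilised, stained with FITC anti-H2AX Ser139 antibody, and analysed by flow cytometry.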

normal lymphocytes = experiment: Viability of normal lymphocytes, annexin/PI binding assay; assay type: cell-based, human; settings: healthy donors (n=2), 10 µM, 24 hours
Summary of the method: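 Lymphocytes were separated from healthy donors' peripheral blood on a Ficoll-hypaque gradient and suspended in RPMI with 10% autologous plasma. After compound exposure, the percentage of viable cells was scored by annexin V/propidium iodide binding.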

[5] = system: 60 human cancer cell lines; experiment: NCI DTP in vitro cancer cell screen; assay type: cell-based; settings: 10 µM, most of the 60 cell lines
Summary of the method: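 NCI DTP screen. Human tumour cell lines were grown in RPMI 1640 with 5% FBS and 2 mM L-glutamine. Cells were plated in 96-well plates at 5,000–40,000 cells/well, set by each line's doubling time, and treated at a single 10 µM dose.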

SMILES	Disappearance of starting materials: Time of completion [1] [min]	Disappearance of starting materials: kobs [1]	QM formation: Time of completion [1] [min]	Hydrolysis of the acetate group [2]	Cytotoxicity (initial test) [3]	DNA ICL cross-linking yield without H2O2 (49-mer DNA duplex 25; 2 mM compound, 37 °C)	Chemical stability [2]	Kinetics of ICL formation: Time of completion (49-mer DNA duplex 25) [min]	QM formation: kobs [1]	Induction of DNA damage response (H2AX phosphorylation) [4]	Toxicity to normal lymphocytes (normal lymphocytes)	IC50 [3] [µM]	further results
COc1cc(COC(C)=O)c(B2OC(C)(C)C(C)(C)O2)c(COC(C)=O)c1 [2b, (5-Methoxy-2-(4,4,5,5-tetramethyl-1,3,2-dioxaborolan-2-yl)-1,3-phenylene)bis(methylene) diacetate]	480	9.1 ± 0.6 10^−5 s^−1	480	hydrolyzed prior to addition of H2O2	not cytotoxic	–	–	–	–	–	–	–	Time to completion of reaction with H2O2 (oxidative deboronation) [1]: not finished within one hour
N[C@@H](Cc1ccc(N(CCCl)CCCl)cc1)C(=O)O [Melphalan, melphalan]	–	–	–	–	–	–	–	–	–	–	–	–	IC50 (breast cancer MDA-MB-468): 48.7 µM
O=C(O)CCCc1ccc(N(CCCl)CCCl)cc1 [Chlorambucil, chlorambucil]	–	–	–	–	–	–	–	–	–	–	–	–	IC50 (breast cancer MDA-MB-468): 34.4 µM
CC(=O)OCc1cccc(COC(C)=O)c1B1OC(C)(C)C(C)(C)O1 [1b, (2-(4,4,5,5-Tetramethyl-1,3,2-dioxaborolan-2-yl)-1,3-phenylene)bis(methylene) diacetate]	240	19.4 ± 1.2 10^−5 s^−1	240	hydrolyzed prior to addition of H2O2	not cytotoxic	–	–	–	–	–	–	–	–
COc1c(CBr)c(B2OC(C)(C)C(C)(C)O2)c(CBr)c(OC)c1OC [4a, 2-(2,6-Bis(bromomethyl)-3,4,5-trimethoxyphenyl)-4,4,5,5-tetramethyl-1,3,2-dioxaborolane]	–	–	–	–	not cytotoxic	0%	more stable than 3a	–	–	–	–	–	DNA ICL cross-linking yield with H2O2 (49-mer DNA duplex 25; 2 mM compound, 2 mM H2O2, duplex 25, pH 8 phosphate buffer, 37 °C): 0%; ICL yield after incubation of ICL products at pH 6 (49-mer DNA duplex 25; ICLs generated at pH 6, then incubated at pH 6, 37 °C, 24 h): remained unchanged; ICL yield after incubation of ICL products at pH 8 (49-mer DNA duplex 25; ICLs generated at pH 6, then incubated at pH 8, 37 °C, 24 h): 3.0 ± 0.5%; ICL yield of ICL products generated with 4a at pH 6 (49-mer DNA duplex 25; duplex 25, generated at pH 6, before further incubation): 16.6 ± 1.0%; DNA ICL product formation at pH 7 or higher pH (49-mer DNA duplex 25; with H2O2, pH 7 or higher): not formed
CC1(C)OB(c2c(CBr)cccc2CBr)OC1(C)C [1a]	60	39.0 ± 1.5 10^−5 s^−1	60	–	–	0%	–	600	9.5 ± 0.2 10^−5 s^−1	induction of DNA damage response	no significant toxicity	6.3	–
COc1cc(OC)c(CBr)c(B2OC(C)(C)C(C)(C)O2)c1CBr [3a, 2-(2,6-Bis(bromomethyl)-3,5-dimethoxyphenyl)-4,4,5,5-tetramethyl-1,3,2-dioxaborolane]	–	–	–	–	–	17 ± 3% and 17%	not stable and easily decomposed even at 0 °C	–	–	–	–	–	–
COc1cc(CBr)c(B2OC(C)(C)C(C)(C)O2)c(CBr)c1 [2a, 2-(2,6-Bis(bromomethyl)-4-methoxyphenyl)-4,4,5,5-tetramethyl-1,3,2-dioxaborolane]	42	56.7 ± 4.3 10^−5 s^−1	50	–	–	–	chemically stable	240	38.3 ± 2.2 10^−5 s^−1	induction of DNA damage response	no significant toxicity	5.2	ICL formation rate constant relative to 1a (49-mer DNA duplex 25): 2–3 times; Growth percentage of most cell lines, single dose screening [5]: less than 50%
CC(=O)OCc1cc(O)cc(COC(C)=O)c1B1OC(C)(C)C(C)(C)O1 [5b, (5-Hydroxy-2-(4,4,5,5-tetramethyl-1,3,2-dioxaborolan-2-yl)-1,3-phenylene)bis(methylene) diacetate]	480	8.3 ± 0.5 10^−5 s^−1	480	hydrolyzed prior to addition of H2O2	–	–	–	–	–	–	–	–	Time to completion of reaction with H2O2 (oxidative deboronation) [1]: not finished within one hour
CC1(C)OB(c2c(CBr)cc(O)cc2CBr)OC1(C)C [5a, 3,5-Bis(bromomethyl)-4-(4,4,5,5-tetramethyl-1,3,2-dioxaborolan-2-yl)phenol]	40	61.7 ± 3.2 10^−5 s^−1	40	–	–	–	relatively stable	300	58.3 ± 4.3 10^−5 s^−1	induction of DNA damage response	no significant toxicity	3.8	ICL formation rate constant relative to 1a (49-mer DNA duplex 25): 2–3 times
